This passage reports Ki, IC50 and EC50 results from ChEMBL document CHEMBL1130206, “Arylcarbamate derivatives of 1-piperidineethanol as potent ligands for 5-HT4 receptors” (J Med Chem, 1997).

Structures are written as SMILES. A value given as a limit tells only on which side of the number the result lay.

Test [1] addresses T1, 5-hydroxytryptamine receptor 4 (Rattus norvegicus, UniProt Q62758). As to the kind of experiment: Binding affinity (Ki+/-SEM) against 5-hydroxytryptamine 4 receptor from cheng Prusoff equation by using [3H]GR-113808 in rat striatum. An outline of the steps: (§1)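 Rat striatal membranes in 50 mM Hepes pH 7.4, 0.1–0.2 mg protein in 0.5 mL, with [3H]GR 113808. Seven drug concentrations, tested in triplicate. Nonspecific binding defined with 10 μM ML 10302. Bound ligand collected by filtration on PEI-soaked GF/B filters, washed with 50 mM Tris-HCl pH 8.4, counted by scintillation. IC50 fitted, Ki from Cheng–Prusoff, ±SEM.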

The species entered for test [2] is Cavia porcellus. Description: Antagonist activity was calculated as the concentration which produced a 50% reduction in the submaximal of 5-HT induced contractions guinea pig ileum. The test is classed as functional.
For test [3], the species on record is Cavia porcellus. As to the kind of experiment: Agonist activity was assessed as the concentration which gave a 50% increase in the response to electrical stimulation in the guinea pig ileum; NA is not active. The test is classed as functional. In short, it runs like this:
(§2)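 Guinea pig ileum myenteric plexus–longitudinal muscle strip, 0.5 g tension, transmural stimulation at 0.2 Hz and 1.5 ms. Phenoxybenzamine 10^-7 M present, voltage set to give 50% of supramaximal contraction. After two reproducible cumulative 5-HT curves, a cumulative agonist curve was run (60–120 s contact). EC50 = concentration giving 50% increase of the stimulated response, relative to maximum. Max effect expressed as % of 5-HT maximum, 95% confidence limits.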

In test [4] the target is T2, 5-hydroxytryptamine receptor 4 (Cavia porcellus, UniProt O70528). As to the kind of experiment: concentration which gave a 50% increase in the response to electrical stimulation against 5-hydroxytryptamine 4 receptor in the guinea pig ileum. Activity expressed as percent of the maximum 5-HT response given in brackets. Type of test: functional, tissue-based. An outline of the steps:
as §2

Test [5] is filed under the species Cavia porcellus. Description: Agonist activity was assessed as the concentration which gave a 50% increase in the response to electrical stimulation in the guinea pig ileum and is expressed as percent of the maximum 5-HT response = 78%. Type of test: functional. An outline of the steps: as §2
Test [6] deals with T2, 5-hydroxytryptamine receptor 4. Description: The antagonist activity was calculated as the concentration which produced a 50% reduction against 5-hydroxytryptamine 4 receptor in guinea pig ileum. 95% confidence limits are in brackets. Type of test: functional, tissue-based.
Test [7] shares this target. Description: concentration which gave a 50% increase in the response to electrical stimulation against 5-hydroxytryptamine 4 receptor in the guinea pig ileum. The test is classed as functional, tissue-based. An outline of the steps: as §2
Test [8] addresses T1, 5-hydroxytryptamine receptor 4. Description: Binding affinity at 5-hydroxytryptamine 4 receptor in rat striatal membranes by [3H]GR-113808 displacement. Type of test: cell membranes, Striatum, Membrane. An outline of the steps:
as §1

For test [9], the species on record is Cavia porcellus. Description: Agonist activity was assessed as the concentration which gave a 50% increase in the response to electrical stimulation in the guinea pig ileum and is expressed as percent of the maximum 5-HT response = 14%. The test is classed as functional. In short, it runs like this:
as §2

In test [10] the target is T2, 5-hydroxytryptamine receptor 4. As to the kind of experiment: The antagonist activity was calculated as the concentration which produced a 50% reduction against 5-hydroxytryptamine 4 receptor in guinea pig ileum. Type of test: functional, tissue-based.
Test [11] is filed under the species Cavia porcellus. Description: Agonist activity was assessed as the concentration which gave a 50% increase in the response to electrical stimulation in the guinea pig ileum. The test is classed as functional. An outline of the steps:
as §2

Test [12] is filed under the species Cavia porcellus. Description: Antagonist activity was calculated as the concentration which produced a 50% reduction in the submaximal of 5-HT induced contractions guinea pig ileum and is expressed as percent of the maximum 5-HT response = 60%. The test is classed as functional.
The species named for test [13] is Cavia porcellus. Description: Antagonist activity was calculated as the concentration which produced a 50% reduction in the submaximal of 5-HT induced contractions guinea pig ileum and is expressed as percent of the maximum 5-HT response = 70%. Type of test: functional.

T1 sequence (Q62758 whole entry): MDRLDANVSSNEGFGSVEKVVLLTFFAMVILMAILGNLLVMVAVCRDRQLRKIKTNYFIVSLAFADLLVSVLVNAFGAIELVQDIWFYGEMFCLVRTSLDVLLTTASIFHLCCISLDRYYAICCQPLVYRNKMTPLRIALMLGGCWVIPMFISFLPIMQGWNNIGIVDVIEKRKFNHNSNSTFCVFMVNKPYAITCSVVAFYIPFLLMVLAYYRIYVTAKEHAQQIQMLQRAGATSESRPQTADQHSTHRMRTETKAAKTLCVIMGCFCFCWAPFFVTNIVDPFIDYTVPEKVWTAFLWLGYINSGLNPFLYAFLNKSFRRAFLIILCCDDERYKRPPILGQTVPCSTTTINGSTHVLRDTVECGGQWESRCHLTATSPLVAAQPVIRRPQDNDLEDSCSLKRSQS
T2 sequence (O70528 whole entry): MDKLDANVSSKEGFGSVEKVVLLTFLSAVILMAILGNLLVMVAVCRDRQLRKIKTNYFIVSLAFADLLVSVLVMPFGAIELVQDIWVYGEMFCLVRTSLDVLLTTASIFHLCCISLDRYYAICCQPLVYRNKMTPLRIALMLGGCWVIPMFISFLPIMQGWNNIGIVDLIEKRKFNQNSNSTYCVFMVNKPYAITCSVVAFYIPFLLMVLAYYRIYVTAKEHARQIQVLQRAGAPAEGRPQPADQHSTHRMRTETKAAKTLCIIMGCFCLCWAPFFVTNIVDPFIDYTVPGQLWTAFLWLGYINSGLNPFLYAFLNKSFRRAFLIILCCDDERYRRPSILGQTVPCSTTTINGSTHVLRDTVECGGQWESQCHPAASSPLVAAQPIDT

On to `Nc1cccc(NC(=O)OCCN2CCCCC2)c1`, for which, in test [1], the inhibitory constant (Ki) was over 1000 nM.
With `Cn1cc(C(=O)OCC2CCN(CCNS(C)(=O)=O)CC2)c2ccccc21`, the IC50 in the test filed under Cavia porcellus [2] was 13 nM. Moreover, in the test listed under Cavia porcellus [3], the EC50 entry is reported as “Not Active”.
Consider `COc1cc(N)c(Cl)cc1NC(=O)CCCN1CCCCC1`, for which the inhibition constant Ki in [1] was over 1000 nM.
As to `COc1cc(N)c(Cl)cc1NC(=O)OCCN1CCCC1`, the inhibition constant (Ki) in test [1] stood at 125 nM. In addition, in test [4], the EC50 is 200 nM.
For `COc1cc(N)c(Cl)cc1C(=O)OCCN1CCCCC1`, the EC50 in the test listed under Cavia porcellus [5] worked out at 4 nM.
With `COc1cc(N)c(Cl)cc1NC(=O)OCCN1CCCCCC1`, the affinity in [1], expressed as Ki, was 14.5 nM. The IC50 in test [6] was 207 nM. Besides, the EC50 in test [7] worked out at 100 nM.
Take `O=C(Nc1ccc(Cl)cc1)OCCN1CCCCC1`: affinity in test [8] was put at a Ki of 728 nM.
For the molecule `COc1ccc(Cl)cc1NC(=O)OCCN1CCCCC1`, the inhibitory constant (Ki) in test [8] is 4.2 nM. In addition, in the test listed under Cavia porcellus [2], the half-inhibitory concentration (IC50) is 30 nM. The EC50 in the test filed under Cavia porcellus [9] is about 1000 nM.
In test [8], `COc1ccccc1NC(=O)OCCN1CCCCC1` gave an inhibitory constant (Ki) of 8.9 nM. The IC50 in the test listed under Cavia porcellus [2] is about 300 nM. In addition, the EC50 in the test filed under Cavia porcellus [9] was about 100 nM.
Take `COc1cc(N)c(Cl)cc1C(=O)OCCN1C[C@H](C)C[C@H](C)C1`: the affinity in test [8], expressed as Ki, was 0.26 nM. Moreover, the concentration for half-maximal inhibition (IC50) in the test listed under Cavia porcellus [2] was 11 nM. Also, in the test listed under Cavia porcellus [3], the EC50 result is “Not Active”.
Consider `O=C(Nc1ccccc1Cl)OCCN1CCCCC1`, for which, in test [8], the Ki was over 1000 nM.
In turn, `COc1cc(N)c(Cl)cc1NC(=O)OCCN1CCCCC1` displayed a Ki in [1] of 39 nM. Besides, the EC50 in [7] is over 1000 nM.
Molecule `COc1ccccc1NC(=O)CCCN1CCCCC1` gave an inhibition constant Ki in test [8] of over 1000 nM.
On to `COc1cc(N)c(Cl)cc1NC(=O)OCCN1CCC(C)CC1`, for which the affinity in [1], expressed as Ki, was 25.1 nM. For the same molecule, the IC50 in test [10] was 200 nM. The molecule also displayed an EC50 in test [4] of 60 nM.
`CCOc1ccccc1NC(=O)OCCN1CCCCC1` showed a Ki in [8] of 2.6 nM. In the test filed under Cavia porcellus [2], the IC50 is 62 nM. For the same molecule, the EC50 in the test filed under Cavia porcellus [11] was over 1000 nM.
In test [8], `COc1ccc(NC(=O)OCCN2CCCCC2)cc1` displayed a Ki of over 1000 nM.
`O=C(Nc1cccc(Cl)c1)OCCN1CCCCC1`: the Ki in test [8] was 60.8 nM. Besides, in the test listed under Cavia porcellus [2], the 50% inhibitory concentration (IC50) is over 1000 nM. In the test listed under Cavia porcellus [11], the EC50 is over 1000 nM.
On to `COc1cc(N)c(Cl)cc1NC(=O)OCCN1CCCC(C)C1` (centres undefined), for which the inhibitory constant (Ki) in [1] turned out to be 10.2 nM.
Molecule `COc1cccc(NC(=O)OCCN2CCCCC2)c1` returned a Ki in test [8] of 469 nM.
Turning to `COc1ccccc1NC(=O)OCCCN1CCCCC1`, in test [8], the Ki was found to be 81 nM.
In [1], `Nc1ccccc1NC(=O)OCCN1CCCCC1` showed an inhibition constant (Ki) of over 1000 nM.
Take `COc1ccccc1NC(=O)OCCN1C[C@H](C)C[C@H](C)C1`: the affinity in test [8], expressed as Ki, was 2.6 nM. Besides, the IC50 in the test listed under Cavia porcellus [12] is 160 nM. Further, the EC50 in the test filed under Cavia porcellus [11] is over 1000 nM.
Take `CCOc1ccccc1NC(=O)OCCN1CC(C)C[C@@H](C)C1` (single isomer, unassigned): the affinity in test [8] corresponds to a Ki of 1.16 nM. The IC50 in the test listed under Cavia porcellus [2] was 100 nM. Further, the EC50 in the test listed under Cavia porcellus [11] was over 1000 nM.
On to `O=C(Nc1ccccc1)OCCN1CCCCC1`, for which, in test [8], the inhibition constant Ki was determined as 31.7 nM. In the test listed under Cavia porcellus [2], the IC50 was about 1000 nM. For the same molecule, the EC50 in the test filed under Cavia porcellus [11] was over 1000 nM.
In [1], `Nc1ccc(NC(=O)OCCN2CCCCC2)cc1` registered an inhibition constant Ki of over 1000 nM.
Take `CCOc1ccccc1NC(=O)OCCN1C[C@H](C)C[C@H](C)C1`: affinity in test [8] was put at a Ki of 1.05 nM. Further, the EC50 in the test filed under Cavia porcellus [11] is over 1000 nM. Also, the half-maximal inhibitory concentration (IC50) in the test listed under Cavia porcellus [13] is 30 nM.
Consider `COc1cc(N)c(Cl)cc1NC(=O)OCCN1CC(C)CC(C)C1` (centres undefined), for which the Ki in test [1] was 2.4 nM. Further, the IC50 in [10] is 180 nM. The molecule also displayed an EC50 in test [7] of over 1000 nM.
`CCN(CC)CCOC(=O)Nc1cc(Cl)c(N)cc1OC`: in [1], the affinity, expressed as Ki, was 150 nM. The 50% inhibitory concentration (IC50) in test [10] was 1000 nM. In test [4], this molecule registered an EC50 of 300 nM.
Take `CCN(CC)CCOC(=O)c1cc(Cl)c(N)cc1OC`: the IC50 in the test filed under Cavia porcellus [2] was 77 nM. Besides, the EC50 entry in the test listed under Cavia porcellus [3] is listed as “Not Active”.

Broadly, the Ki is a measure of affinity in units of concentration, obtained from inhibition or displacement. A higher Ki goes with lower affinity. As a reminder, the IC50 is the midpoint of a concentration-inhibition curve.
